# Results taken from ChEMBL document CHEMBL3352043, “Discovery of small-molecule inhibitors selectively targeting the DNA-binding domain of the human androgen receptor” (J Med Chem, 2014).
# Calls of active or inactive are those of the source. The rule behind the calls is not given here.
# What was measured:
# [1] = Growth inhibition of AR-negative human PC3 cells after 3 days by MTS assay; type: cell-based; details: pc-3, 72 h
# MR49F = experiment: Growth inhibition of enzalutamide-resistant human MR49F cells after 3 days by MTS assay; type: functional, cell-based
# Outline: (§1)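 LNCaP and MR49F cells were seeded at 3000 cells/well in RPMI 1640 with 5% charcoal-stripped serum. They were treated with 0.1 nM R1881 plus compound (0−25 μM) for 4 days; the figure legend gives 3 days. Readout was MTS tetrazolium absorbance. Growth was normalized as (sample − vehicle)/(0.1 nM R1881 − vehicle) × 100.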
# [2] = system: T1, Androgen receptor (Homo sapiens), P10275 [Q592D]; experiment: Inhibition of human androgen receptor Q592D mutant expressed in human PC3 cells assessed as inhibition of transcription activity after 24 hrs by luciferase reporter gene assay; type: cell-based; details: PC-3
# T1 sequence (whole entry): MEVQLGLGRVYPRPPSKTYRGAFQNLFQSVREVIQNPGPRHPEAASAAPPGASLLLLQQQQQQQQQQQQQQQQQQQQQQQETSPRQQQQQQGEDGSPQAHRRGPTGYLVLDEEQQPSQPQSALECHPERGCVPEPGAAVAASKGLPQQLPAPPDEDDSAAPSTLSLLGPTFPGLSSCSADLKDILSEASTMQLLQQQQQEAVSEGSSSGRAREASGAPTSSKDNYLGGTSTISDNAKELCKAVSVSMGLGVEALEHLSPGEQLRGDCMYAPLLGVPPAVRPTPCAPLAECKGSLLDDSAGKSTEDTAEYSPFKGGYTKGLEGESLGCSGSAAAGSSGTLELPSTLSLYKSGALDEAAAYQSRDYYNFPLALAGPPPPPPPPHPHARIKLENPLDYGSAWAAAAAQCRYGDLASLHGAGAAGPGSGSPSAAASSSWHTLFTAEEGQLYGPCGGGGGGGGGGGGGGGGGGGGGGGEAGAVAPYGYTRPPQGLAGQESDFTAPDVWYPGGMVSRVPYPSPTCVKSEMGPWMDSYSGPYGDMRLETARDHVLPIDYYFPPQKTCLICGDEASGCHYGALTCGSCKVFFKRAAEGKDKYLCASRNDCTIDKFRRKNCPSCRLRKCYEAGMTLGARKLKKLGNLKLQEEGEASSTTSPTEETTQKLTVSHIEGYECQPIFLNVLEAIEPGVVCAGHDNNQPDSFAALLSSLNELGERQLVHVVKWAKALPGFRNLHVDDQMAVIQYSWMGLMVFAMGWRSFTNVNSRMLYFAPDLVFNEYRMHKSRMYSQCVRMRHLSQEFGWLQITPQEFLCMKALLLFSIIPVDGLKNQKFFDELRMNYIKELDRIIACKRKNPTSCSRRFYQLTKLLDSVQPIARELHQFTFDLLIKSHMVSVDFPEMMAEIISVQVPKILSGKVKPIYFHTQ
# Outline: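 PC3 cells were starved 5 days in RPMI 1640 with 5% charcoal-stripped serum and seeded at 5000 cells/well. After 24 h they were cotransfected with AR-V7 or hAR mutant plasmid plus 50 ng ARR3tk-luciferase. At 48 h post-transfection, compounds were added for 24 h with 0.1 nM R1881. Luminescence was read from passive-lysis-buffer lysates; mutant tests used 10 μM.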
# LNCaP = experiment: Growth inhibition of AR-dependent human LNCAP cells after 3 days by MTS assay; type: functional, cell-based; outline: as §1
# [3] = Stability of the compound in RPMI plus 5% charcoal stripped serum media after 1 hr by MS analysis; type: physicochemical
inhibition [2],Stability [3],Compound,Activity [1],growth inhibition (GI) (MR49F),growth inhibition (GI) (LNCaP)
inactive,Stable,Brc1ncn(-c2csc(N3CCOCC3)n2)c1Br,Non-toxic,Active,Dose-dependent effect
inactive,,c1ccc(-c2csc(N3CCOCC3)n2)cc1,,,
